The full list was thinned out, with hits kept by preference.
KDM4C inh: inhibitors of GASC-1 (KDM4C) histone demethylase, primary screen, biochemical, single concentration HTS. GST-KDM4C 2-372, H3K9me3 peptide, LANCE TR-FRET. inhibition, % at 12.5 µM. actives 0.15% (n = 96,000). AID 720574, 2013;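 active means mean replicate inhibition above about 25%, with at least 55% of replicates also reaching it, limit read from the data, passing the limit was not always enough; inconclusive means only one of those two conditions met; inactive means neither condition met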
Target sequence (Q9H3R0 2-372 limits assumed): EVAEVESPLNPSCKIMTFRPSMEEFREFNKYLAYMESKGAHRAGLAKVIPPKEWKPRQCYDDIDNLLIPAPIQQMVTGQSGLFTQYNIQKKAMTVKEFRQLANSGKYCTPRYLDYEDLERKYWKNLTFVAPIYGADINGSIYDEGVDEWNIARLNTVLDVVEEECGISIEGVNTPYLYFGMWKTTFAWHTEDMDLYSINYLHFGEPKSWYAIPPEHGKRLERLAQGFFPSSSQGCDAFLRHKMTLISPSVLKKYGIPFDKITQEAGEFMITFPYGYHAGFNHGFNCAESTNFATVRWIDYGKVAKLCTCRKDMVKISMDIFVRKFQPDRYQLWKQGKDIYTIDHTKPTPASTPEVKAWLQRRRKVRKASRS
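Material: GST-tagged GASC-1 (JMJD2C) catalytic fragment, aa 2-372 / Quantity: enzyme final amount 10 nM / Medium: HEPES buffer, pH 7.5, plus ascorbate / Doses: one test concentration per compound / Incubation: 30 min reaction, 60 min detection, RT / Measured by: LANCE TR-FRET / Read-out: inhibition from TR-FRET ratio decrease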
IDH1 mut inh: inhibitors of IDH1 R132H reductase, primary screen, biochemical, plate reader, single point; inhibition, % at 10 µM; Isocitrate dehydrogenase [NADP] cytoplasmic (Homo sapiens), O75874; actives 0.18% (n = 70,000); diaphorase/resazurin fluorescence, 60 min; AID 624101, 2012; in the data active means inhibition above about 34%; inconclusive means no clear call, values can overlap the other calls; inactive means below about 11%;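 further: 0% = DMSO and 100% = no enzyme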
T cruzi growth-1: T. cruzi intracellular proliferation inhibitors, primary screen, cell-based, beta-gal Tulahuen parasites, NIH3T3 host, luminescence. T. cruzi beta-gal in NIH3T3, GalScreen luminescence, 90 h. inhibition, % at 8.34 µM. actives 5.9% (n = 77,000). AID 624255, 2012;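 active means mean inhibition above about 93%, with at least 55% of replicates each passing it, limit read from the data, passing the limit was not always enough; inconclusive means only one of those two conditions holds; inactive means neither condition holds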
T cruzi growth-2: T. cruzi intracellular proliferation inhibitors, confirmation, cell-based, NIH3T3 host, beta-gal parasite, luminescence, cherry-pick | shares compounds with T cruzi growth-1 | T. cruzi beta-gal in NIH3T3, GalScreen luminescence, 90 h | inhibition, % at 8.35 µM | actives 72% (n = 5,600) | AID 651739, 2012;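 active means mean replicate inhibition above about 95% and at least 55% of replicates individually reaching it, limit read from the data; inconclusive means only one of the two criteria is met; inactive means neither criterion is met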
T cruzi growth-3: inhibitors of intracellular T. cruzi replication, confirmation, NIH3T3 host cells, beta-gal parasites, cherry-pick, set 2. shares compounds with T cruzi growth-1. T. cruzi beta-gal in NIH3T3, GalScreen luminescence, 90 h. inhibition, % at 2.09 µM. actives 21% (n = 5,600);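 active means mean inhibition above about 95%, with at least 55% of replicates also reaching it, limit read from the data; inconclusive means meets just one of the two conditions; inactive means meets neither condition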;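 further: plate controls were neutral control median for no effect and positive control median for full effect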
NIH3T3 tox: cytotoxicity in mouse NIH/3T3 fibroblasts, confirmation, cytotoxicity control for T. cruzi proliferation inhibitor project, cell-based, cherry-pick, single point | shares compounds with T cruzi growth-1 | NIH/3T3 viability, CellTiter-Glo ATP luminescence, 90 h | cytotoxicity (signal decrease), % at 8.35 µM | actives 14% (n = 5,600);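 active means mean signal decrease across replicates above about 35% based on untreated-well scatter, with enough replicates individually passing, limit read from the data; inconclusive means no rule stated though some were filed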;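 further: 0% = median of neutral control wells and 100% = median of positive control wells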
NIH3T3 tox 2: NIH/3T3 fibroblast cytotoxicity, confirmation, cytotoxicity control, cell-based, cherry-pick, single point, set 2; NIH/3T3 viability, CellTiter-Glo ATP luminescence, 90 h; actives 56% (n = 5,600); inhibition, % at 24.9 µM; AID 651744, 2012; shares compounds with T cruzi growth-1;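 active means mean loss of cell viability signal at or above a set limit, and enough replicates individually reaching it; inconclusive means meets only the mean limit or only the replicate share; inactive means meets neither condition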;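 further: 0% = median of neutral control wells and 100% = median of positive control wells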
* = called active by the depositor; ? = inconclusive; / = no result given.

SMILES	KDM4C inh	IDH1 mut inh	T cruzi growth-1	T cruzi growth-2	T cruzi growth-3	NIH3T3 tox	NIH3T3 tox 2
Cc1ccc(S(=O)(=O)Nc2ccc3c(c2)C(=O)N([C@H](C)CO)C[C@@H](C)[C@@H](CN(C)S(=O)(=O)c2ccc(Cl)cc2)OCCCC[C@@H](C)O3)cc1	0	0	119*	103*	115*	1	15
C[C@@H]1CCCCO[C@H](CN(C)C(=O)Nc2ccc(F)cc2)[C@@H](C)CN([C@H](C)CO)C(=O)c2cc(NC(=O)Cc3ccccc3)ccc2O1	-1	/	55	/	/	/	/
Cc1ccc(N(C(C)C(=O)Nc2cc(Cl)ccc2Oc2ccccc2)S(C)(=O)=O)cc1C (stereo unspecified)	/	0	/	/	/	/	/
COc1ccc(NC(=O)Nc2ccc3c(c2)C(=O)N([C@@H](C)CO)C[C@H](C)[C@@H](CN(C)Cc2ccccc2)OCCCC[C@@H](C)O3)cc1	1	1	69	/	/	/	/
COc1ccc(C)cc1NC(=O)CN(c1ccc(I)cc1)S(C)(=O)=O	/	-1	/	/	/	/	/
Cc1c(NC(=O)COc2ccc(Cl)cc2Cl)cccc1-c1nc2cc(Cl)ccc2o1	/	0	/	/	/	/	/
C[C@@H]1CCCCO[C@H](CN(C)Cc2ccccc2)[C@H](C)CN([C@@H](C)CO)C(=O)c2cc(NC(=O)NC3CCCCC3)ccc2O1	0	/	?	100*	15	1	100*
COc1cccc(C#Cc2cnc3c(c2)C(=O)N([C@@H](C)CO)C[C@@H](C)[C@H](CN(C)C(=O)C2CCCCC2)O3)c1	-2	0	85*	100*	84	29	101*
C[C@H](CO)N1C[C@H](C)[C@@H](CN(C)Cc2ccc3c(c2)OCO3)OCCCC[C@H](C)Oc2ccc(NC(=O)Nc3cccc4ccccc34)cc2C1=O	-1	/	?	103*	111*	33	42*
N#Cc1cccc(-c2ccc([C@H]3[C@H]4CN(C(=O)Nc5cccc(F)c5)CCCCN4[C@H]3CO)cc2)c1	-4	/	122*	110*	60	-6	-8
CC(NS(=O)(=O)c1ccc(F)cc1)C(=O)Nc1ccc(Oc2ccccc2)cc1 (stereo unspecified)	/	0	/	/	/	/	/
Cc1cc(=O)[nH]c(SCC(=O)Nc2ccc([N+](=O)[O-])cc2)n1	/	0	/	/	/	/	/
C[C@H]1CN([C@@H](C)CO)S(=O)(=O)c2ccc(-c3cccc(F)c3)cc2O[C@@H]1CN(C)S(=O)(=O)c1ccc(F)cc1	-3	/	127*	105*	104*	57*	38*
C[C@@H]1CN([C@H](C)CO)C(=O)c2cc(C#CC3CCCCC3)cnc2O[C@H]1CN(C)S(=O)(=O)c1cccc(F)c1	1	0	/	/	/	/	/
C[C@@H]1CCCCO[C@@H](CN(C)C(=O)Nc2cccc3ccccc23)[C@@H](C)CN([C@H](C)CO)C(=O)c2cc(NS(=O)(=O)c3ccccc3)ccc2O1	-2	/	/	/	/	/	/
Cc1ccc(-c2ccc3c(c2)O[C@H](CN(C)C(=O)Nc2ccc(F)cc2)[C@H](C)CN([C@@H](C)CO)S3(=O)=O)cc1	7	0	119*	97*	86	-7	21
CCCC#Cc1ccc2c(c1)O[C@H](CN(C)C(=O)c1ccccc1F)[C@H](C)CN([C@H](C)CO)S2(=O)=O	-1	-7	33	/	/	/	/
COc1cccc(S(=O)(=O)Nc2ccc(C(=O)Nc3ccc4c(c3)OCCO4)cc2)c1	/	0	/	/	/	/	/
Cc1sc2ncnc(SCC(=O)NCC3CCCO3)c2c1-c1ccc(Cl)cc1 (stereo unspecified)	/	0	/	/	/	/	/
C[C@@H]1CN([C@H](C)CO)C(=O)c2cc(C#Cc3ccccn3)cnc2O[C@H]1CN(C)Cc1ccncc1	2	/	107*	104*	39	-14	2
Cc1ccc(NC(=O)CSc2nc3c(c(C(F)(F)F)n2)CCCC3)cc1C	/	0	/	/	/	/	/
Cc1cc(C)c(NC(=O)CN(c2cccc3ccccc23)S(C)(=O)=O)c(C)c1	/	1	/	/	/	/	/
CC(C)(Oc1ccc(Br)cc1)C(=O)O	/	1	/	/	/	/	/
C[C@@H]1CN([C@@H](C)CO)C(=O)c2cccc(N(C)C)c2O[C@H]1CN(C)Cc1ccc(Cl)c(Cl)c1	0	/	56	/	/	/	/
COc1ccc(NC(=O)Nc2ccc3c(c2)C(=O)N([C@@H](C)CO)C[C@@H](C)[C@H](CN(C)Cc2ccc4c(c2)OCO4)OCCCC[C@@H](C)O3)cc1	0	0	91	/	/	/	/
SMILES	KDM4C inh	IDH1 mut inh	T cruzi growth-1	T cruzi growth-2	T cruzi growth-3	NIH3T3 tox	NIH3T3 tox 2
C[C@H]1CN([C@@H](C)CO)S(=O)(=O)c2ccc(-c3cncnc3)cc2O[C@H]1CN(C)Cc1cncnc1	-1	0	21	/	/	/	/
COc1ccc(S(=O)(=O)N2CCCCN3[C@@H](CO)[C@H](c4ccc(C#CC5CC5)cc4)[C@@H]3C2)cc1	-1	/	109*	102*	66	45*	105*
C[C@@H]1CN([C@@H](C)CO)C(=O)c2cc(C#Cc3ccccc3F)cnc2O[C@H]1CN(C)C(=O)Cc1ccccc1	0	/	120*	111*	106*	22	?
C=C1C[C@@]23C[C@H]4C5[C@@]6(C)CC(=O)C[C@]57C(C2C(O)[C@H]1C(O)C37)N4C6 (stereo partly specified)	/	0	/	/	/	/	/
Cc1ccc(-c2ccc3c(c2)O[C@H](CN(C)C(=O)C2CCC2)[C@@H](C)CN([C@@H](C)CO)S3(=O)=O)cc1	1	/	67	/	/	/	/
O=C(NCC[C@H]1CC[C@@H](NC(=O)C2CCC2)[C@H](CO)O1)c1cnccn1	-1	0	184*	56	5	-7	10
C[C@@H]1CN([C@@H](C)CO)C(=O)c2cc(NC(=O)Cc3ccccc3)ccc2O[C@@H]1CN(C)Cc1ccc(Cl)c(Cl)c1	0	-4	105*	98*	16	28	96*
